Assay outcomes as filed in PubChem.
MPTP block: permeability transition pore inhibition | isolated mouse mitochondria, Ca2+ swelling absorbance, 30 min | inhibition, % at 10 µM | 360,000 tested, 1.4% active | AID 602449;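 active = inhibition of 50% or more, scaled per plate between neutral and stimulator controls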;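 note: 0% = DMSO wells given calcium and 100% = 1 mM EGTA wells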
Lmaj promast: reduces viability of Leishmania major promastigotes; resazurin fluorescence viability; inhibition, % at 10 µM; 200,000 tested, 9% active; AID 1063; in the data active = inhibition above about 50%;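 note: promastigotes grown with compound for 44 hours at 28 °C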
Hep lipid drop: hepatic lipid droplet formation modulation; AML12 mouse hepatocytes, oleate lipid droplets, BODIPY imaging; inhibition, % at 6.5 µM; 240,000 tested, 0.4% active; AID 1656;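 active = lipid droplet intensity inhibited by at least 50%, with more than 500 cells counted; inconclusive = wells with under 300 cells, treated as cytotoxic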
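Assay system: AML12 mouse liver cells | Compound: 6.5 µM single-point dosing | Schedule: Overnight exposure | Technique: Fluorescence imaging, 20x objective, two fields per well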
Redox H2O2 prof: compounds producing H2O2 with reducing agent – biochemical, NIH compound library profiling, artefact control for MLSCN library redox annotation, primary screen; activation, % at 10 µM; DTT-dependent redox cycling H2O2, phenol red/HRP absorbance; 100% = 100 µM peroxide control, 0% = buffer; AID 878; 200,000 tested, 0.03% active;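 active = activation of at least 50% relative to the plate's high and low controls in the primary single-dose screen; inactive = activation below 50%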;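 note: compound incubated with DTT at 0.8 mM final as the reducing agent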
T cruzi repl: blocks replication of Trypanosoma cruzi; 300,000 tested, 1.4% active; inhibition, % (test concentration not listed); T. cruzi beta-gal in NIH3T3, luminescence, 90 h;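 active = mean inhibition across valid replicates above about 55%, limit read from the data; inconclusive = mean below that limit but half or more replicates reach it; inactive = mean below it, under half of replicates reach it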;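 note: signal also drops with host cell toxicity which is not excluded here; 0% = plate median of DMSO wells and 100% = zero luminescence signal; higher percent means less beta-gal luminescence so fewer parasites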
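Read-out: Parasite load inhibition, % | Test system: Mouse NIH/3T3 fibroblasts infected with β-gal-expressing T. cruzi Tulahuen C4 | Amount: 5,000 cells/well | Medium: DMEM, 2% fetal bovine serum | Signal: GalScreen β-gal luminescence, detergent lysis, 60 min | Timing: 3 h attach, ≥90 h co-culture | Also added: Tulahuen C4 trypomastigotes, 5000/well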
MPTP counter: Rhodamine 123 counter-screen of mitochondrial pore hits | isolated mitochondria, membrane potential, Rhodamine 123 fluorescence | 5,000 tested, 78% active | shares compounds with MPTP block | inhibition, % at 10 µM; in the data active = inhibition above about 22%;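 note: 0% = DMSO vehicle and 100% = positive control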
MPTP abs DR: dose response confirmation of mitochondrial permeability transition pore inhibitors; 780 tested, 58% active; shares compounds with MPTP block; IC50, µM; isolated mitochondria swelling, absorbance; in the data active = IC50 below about 20 µM
MPTP counter DR: MPTP inhibitor counter-screen activity, dose response. shares compounds with MPTP block. AID 651564. IC50, µM. 780 tested, 49% active. isolated mitochondria counterscreen, fluorescence read-out; in the data active = IC50 below about 80 µM
* = called active by the depositor. Only a selection was taken, and hits are over-represented in it overall.

Results for N#CC(C#N)=C(Nc1ccc(F)cc1)SCc1cccc(Br)c1 ?
MPTP block: 91*; Lmaj promast: 31; Hep lipid drop: 10; Redox H2O2 prof: 0; T cruzi repl: -53; MPTP counter: 89*

How did O=C(c1cc(COc2ccc(F)cc2Cl)on1)N1CCC(OCc2cccnc2)CC1 do in these assays?
MPTP block: 68*; Lmaj promast: 18; Hep lipid drop: 2; Redox H2O2 prof: 0; T cruzi repl: 10; MPTP counter: 23*

Results for COc1cc(C2OC(=O)C3C(c4ccc(OC(C)=O)c(OC)c4)OC(=O)C23)ccc1OC(C)=O (stereo not drawn) ?
MPTP block: -1; T cruzi repl: -12

What do the screens show for `O=C(CN1c2ccccc2Sc2ccccc21)NNC(=O)Nc1ccc(Cl)c(Cl)c1`?
MPTP block: 52*; Hep lipid drop: 24; T cruzi repl: 4; MPTP counter: 22*

Results for CCCCCCCCCc1nc2sc3c(c2c(=O)n1NC(=O)c1ccc([N+](=O)[O-])cc1)CC(C)(C)OC3 ?
MPTP block: 98*; Lmaj promast: -4; Hep lipid drop: 17; Redox H2O2 prof: 0; T cruzi repl: -6; MPTP counter: 64*

Results for Cn1c(=O)c(C(=O)Nc2ncccc2O)c(O)c2ccccc21 ?
MPTP block: 74*; Lmaj promast: -4; Redox H2O2 prof: -2; T cruzi repl: 0; MPTP counter: -8; MPTP abs DR: >100; MPTP counter DR: >80

What do the screens show for `Cc1cc(NC(=O)c2ccc(-c3ccccc3[N+](=O)[O-])o2)no1`?
MPTP block: 0

How did COc1ccc(C2C(=O)c3ccccc3C2=Nc2ccc(Br)cc2)cc1 (stereo not drawn) do in these assays?
MPTP block: 90*; T cruzi repl: 15; MPTP counter: 50*

What do the screens show for `Cc1[nH]n(-c2ncc(-c3ccccc3)s2)c(=O)c1C(c1ccc(Cl)cc1)C(C#N)C#N` (stereo not drawn)?
MPTP block: 103*; Lmaj promast: 35; Hep lipid drop: 6; Redox H2O2 prof: 0; T cruzi repl: -21; MPTP counter: 25*

How did Cn1c(CCc2ccccc2)n[nH]c1=S do in these assays?
MPTP block: -2; Lmaj promast: -8; Hep lipid drop: 0; Redox H2O2 prof: -1; T cruzi repl: 8

How did O=C(NCc1ccc2c(c1)OCO2)Nc1ccc([N+](=O)[O-])cc1 do in these assays?
MPTP block: 81*; Hep lipid drop: 0; T cruzi repl: 12; MPTP counter: 83*

How did CCN(CC)CCN(C(=O)Cn1nnc(-c2ccc(C)o2)n1)C(C(=O)NC(C)(C)C)c1cccs1 (stereo not drawn) do in these assays?
MPTP block: 0; Lmaj promast: -2; Hep lipid drop: -9; Redox H2O2 prof: 12; T cruzi repl: 0

Results for CC1CCC(=C(C#N)C(=O)Nc2cccc(Cl)c2)CC1 (stereo not drawn) ?
MPTP block: 86*; Lmaj promast: 3; Redox H2O2 prof: 2; T cruzi repl: 10; MPTP counter: 84*

How did CC(=O)c1cc(-c2ccc(F)cc2)n(CCC(=O)Nc2cccc(C)n2)c1C do in these assays?
MPTP block: 3; Lmaj promast: -1; Hep lipid drop: 44; Redox H2O2 prof: 0; T cruzi repl: -4

How did O=C(Nc1ccc2c(c1)OCO2)O[C@@H]1C[C@H]2CCCC(=O)N3CC[C@@H](C1)[C@@H]23 do in these assays?
MPTP block: -1; Hep lipid drop: 1; T cruzi repl: -4

How did C=CCc1ccccc1OCC(O)CNC(C)C (stereo not drawn) do in these assays?
Lmaj promast: 2; Hep lipid drop: -3; Redox H2O2 prof: -1; T cruzi repl: -11

Results for Cc1cc(C)c(OCCNCc2ccccc2)c(C)c1 ?
MPTP block: 0; Hep lipid drop: 0; T cruzi repl: 5

How did CC(C)NC(=S)N/N=C/c1sc(N2CCCCC2)nc1-c1cccs1 do in these assays?
MPTP block: 2; Lmaj promast: 17; Hep lipid drop: 33; Redox H2O2 prof: 0; T cruzi repl: 9

What do the screens show for `Cc1cccc(C)c1-c1ccc(CN2C(CC(C)C)C(=O)N(Cc3cn(CCO)nn3)CCS2(=O)=O)cc1` (stereo not drawn)?
MPTP block: -3

What do the screens show for `NS(=O)(=O)c1ccc(CCNCc2cc(Br)ccc2OCc2ccccc2F)cc1`?
MPTP block: 78*; Lmaj promast: 38; Hep lipid drop: -18; Redox H2O2 prof: -1; T cruzi repl: -29; MPTP counter: 66*

What do the screens show for `O=C(Nc1nnc(SCc2ccccc2)s1)c1cccc([N+](=O)[O-])c1`?
MPTP block: 71*; Lmaj promast: -9; Hep lipid drop: -2; Redox H2O2 prof: 0; T cruzi repl: -8; MPTP counter: 83*

How did Oc1ccc(Cc2ccccc2)c2cccnc12 do in these assays?
MPTP block: 0

How did CCc1nc2ccc(C(=O)N(CC)CCN(C)C)cn2c1N(C)C(=O)c1cccc(OC)c1 do in these assays?
MPTP block: -1

Results for COc1ccc(-n2cc(CNC3CCN(C)CC3)c(-c3cccc(F)c3)n2)cc1 ?
MPTP block: 93*; Lmaj promast: 100*; Hep lipid drop: -12; Redox H2O2 prof: 1; T cruzi repl: 17; MPTP counter: -14; MPTP abs DR: 7*; MPTP counter DR: >80

Results for CCCC(c1nnnn1CC(=O)OCC)N(Cc1cc2ccc(C)cc2[nH]c1=O)C1CCCC1 (stereo not drawn) ?
MPTP block: 0; Lmaj promast: 11; Hep lipid drop: 4; Redox H2O2 prof: 4; T cruzi repl: 16

How did COc1ccc(NC(=O)c2ccc3c(c2)NC(=O)CS3)cc1S(=O)(=O)Nc1ccc(Br)cc1 do in these assays?
MPTP block: 1; Lmaj promast: 16; Hep lipid drop: -1; Redox H2O2 prof: 0; T cruzi repl: -1

Results for Cc1cccc(C)c1NC(=O)C(c1ccc(-c2ccccc2)cc1)n1c(=O)c(-c2cc3ccccc3[nH]2)nc2ccccc21 (stereo not drawn) ?
MPTP block: 3

How did COc1ccc(C(=O)/C(C#N)=N/Nc2cccc([N+](=O)[O-])c2)cc1 do in these assays?
MPTP block: 94*; Lmaj promast: 9; Hep lipid drop: -7; Redox H2O2 prof: -2; T cruzi repl: 22; MPTP counter: 81*

How did Nc1c(C=C2C=CC(=O)C=C2)c(=O)nc2snc(SCc3ccccc3)n12 do in these assays?
MPTP block: 66*; Hep lipid drop: -3; T cruzi repl: 15; MPTP counter: 59*

Results for Cc1[nH]n(-c2ccccc2)c(=O)c1/C=N/NC(=O)c1ccc(O)cc1O ?
MPTP block: 1; T cruzi repl: -11

Results for O=C(Nc1cc(C(F)(F)F)ccc1-n1cncn1)c1ccc([N+](=O)[O-])o1 ?
MPTP block: 2; T cruzi repl: 42
